Assay results: ChEMBL document CHEMBL1136789, “Synthesis and biological evaluation of new 2-(4,5-dihydro-1H-imidazol-2-yl)-3,4-dihydro-2H-1,4-benzoxazine derivatives” (J Med Chem, 2003)
Calls of active or inactive are those of the source. The rule behind the calls is not given here.

Key:
[1] = In vitro alpha-2 adrenergic receptor binding affinity was determined on calf frontal cortex membrane preparation; assay type: tissue-based, Bos taurus
Rattus norvegicus [2] = test: Effect (25 mg/kg ip) on heart rate in anesthetized spontaneously hypertensive rats; assay type: functional
Procedure, shortened: (§1)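 Adult male SHR anaesthetised with sodium pentobarbital 50 mg/kg ip, left carotid catheter filled with heparinised saline. BP and HR (HR from pulse pressure) stabilised ≥40 min before a single ip dose, n=6/group. Vehicle 0.5% carboxymethylcellulose in water, 2.5 mL/kg. Recorded over 90 min. Output is the maximal change in MAP (mmHg) and HR (bpm) from pre-dose baseline, also as %. Repeated-measures ANOVA with Dunnett's tests.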

Rattus norvegicus [3] = test: Effect at (25 mg/kg, ip) on heart rate in anesthetized spontaneously hypertensive rats; assay type: functional; procedure, shortened: as §1
[4] = In vitro alpha-1 adrenergic receptor binding affinity was determined on calf frontal cortex membrane preparation; assay type: tissue-based, Bos taurus
Procedure, shortened: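 Calf frontal cortex membranes (0.5 mg protein/mL) incubated 40 min at 25 °C with 0.5 nM [3H]prazosin in 50 mM phosphate buffer with 10 mM MgCl2. Competitors at 10^-9 to 10^-4 M. Nonspecific binding set with 10 µM phentolamine. Stopped by rapid vacuum filtration through glass fibre filters, then washed three times with ice-cold buffer. Ki reported.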

Rattus norvegicus [5] = test: Effect (25 mg/kg ip) on mean arterial blood pressure in anesthetized spontaneously hypertensive rats; assay type: functional; procedure, shortened: as §1
[6] = target: imidazoline I2 binding site (Oryctolagus cuniculus); test: In vitro binding affinity determined against imidazoline receptor I-2 using rabbit kidney preparation
Rattus norvegicus [7] = test: Effect after 10 mg/kg, po, on heart rate in conscious spontaneously hypertensive rats; assay type: functional
Procedure, shortened: (§2)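 Studied conscious 24 h after surgery. Dosed by oral gavage after ≥40 min stabilisation, n=6/group. Vehicle 0.5% carboxymethylcellulose, 5 mL/kg. MAP and HR recorded over 24 h. Output is the maximal change from baseline (mmHg, bpm, %). Repeated-measures ANOVA with Dunnett's tests.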

Rattus norvegicus [8] = test: Effect after 100 mg/kg, po, on mean arterial blood pressure in conscious spontaneously hypertensive rats; assay type: functional; procedure, shortened: as §2
Rattus norvegicus [9] = test: Effect after 10 mg/kg, po, on mean arterial blood pressure in conscious spontaneously hypertensive rats; assay type: functional; procedure, shortened: as §2
Rattus norvegicus [10] = test: Effect after 30 mg/kg, po, on heart rate in conscious spontaneously hypertensive rats; assay type: functional; procedure, shortened: as §2
Rattus norvegicus [11] = test: Effect after 100 mg/kg, po, on heart rate in conscious spontaneously hypertensive rats; assay type: functional; procedure, shortened: as §2
Rattus norvegicus [12] = test: Effect after 30 mg/kg, po, on mean arterial blood pressure in conscious spontaneously hypertensive rats; assay type: functional; procedure, shortened: as §2
Rattus norvegicus [13] = test: Effect at 25 mg/kg, ip, on mean arterial blood pressure in anesthetized spontaneously hypertensive rats; lethal at 12.5 mg; toxic at 5 mg; inactive at 0.5 mg; assay type: functional, organism-based; parameters: dose 25 mg/kg

SMILES	Ki [1]	Variation (Rattus norvegicus [2])	Max delta HR (Rattus norvegicus [3])	Ki [4]	Max delta MAP (Rattus norvegicus [5])	Variation (Rattus norvegicus [5])	further results
CN1CC(C2=NCCN2)Oc2ccc(F)cc21 (single isomer, unassigned; (-))	0.0329 µM	-45%	-143 beats min-1	> 1 µM	-55 mmHg	-31%	
Cc1cccc2c1OC(C1=NCCN1)CN2C (centres undefined)	0.0073 µM	-25%	-79 beats min-1	> 1 µM	-24 mmHg	-13%	
COC(=O)c1ccc2c(c1)N(C)CC(C1=NCCN1)O2 (centres undefined)	7.5 µM			> 10 µM			
CN1CC(C2=NCCN2)Oc2ccc(F)cc21 (stereo in doubt; (+)4h)	0.0682 µM	-25%	-85 beats min-1	2.54 µM	-50 mmHg	-28%	
COc1cc(=O)n2c3c(cccc13)OC(C1=NCCN1)C2 (centres undefined)	13 µM	4%	13 beats min-1	> 10 µM	-9 mmHg	-5%	
c1ccc(CN2CC(C3=NCCN3)Oc3ccccc32)cc1 (centres undefined)	1.3 µM	-7%	-21 beats min-1	3.5 µM	-4 mmHg	-2%	Ki [6]: 1.6 µM
CN1CC(C2=NCCN2)Oc2cc3ccccc3cc21 (centres undefined)	0.402 µM	-11%	-37 beats min-1	> 10 µM	-17 mmHg	-9%	
Cc1cc2c(cc1C)N(C)CC(C1=NCCN1)O2 (centres undefined)	0.026 µM	-33%	-100 beats min-1	5.66 µM	-8 mmHg	-5%	
CN1CC(C2=NCCN2)Oc2cc3c(cc21)CCCC3 (centres undefined)	0.098 µM	-17%	-53 beats min-1	> 10 µM	-15 mmHg	-9%	
CN1CC(C2=NCCN2)Oc2ccc(C(F)(F)F)cc21 (centres undefined)	0.263 µM	-43%	-134 beats min-1	> 10 µM	-32 mmHg	-18%	
Cc1ccc2c(c1)OC(C1=NCCN1)CN2C (centres undefined)	0.03 µM	-19%	-60 beats min-1	1 µM	-34 mmHg	-20%	
Cc1ccc2c(c1)N(C)CC(C1=NCCN1)O2 (centres undefined)	0.07 µM	-37%	-127 beats min-1	> 1 µM	-32 mmHg	-175%	Ki [6]: 0.00199 µM; Max delta HR (Rattus norvegicus [7]): -11 beats min-1; Variation (Rattus norvegicus [7]): -3%; Max delta MAP (Rattus norvegicus [8]): -53 mmHg; Variation (Rattus norvegicus [8]): -28%; Max delta MAP (Rattus norvegicus [9]): -18 mmHg; Variation (Rattus norvegicus [9]): -10%; Max delta HR (Rattus norvegicus [10]): -32 beats min-1; Variation (Rattus norvegicus [10]): -10%; Max delta HR (Rattus norvegicus [11]): -77 beats min-1; Variation (Rattus norvegicus [11]): -23%; Max delta MAP (Rattus norvegicus [12]): -43 mmHg; Variation (Rattus norvegicus [12]): -23%
CN1CC(C2=NCCN2)Oc2ccc(F)cc21 (stereo in doubt; 4h)	0.104 µM	-44%	-139 beats min-1	5.91 µM	-6 mmHg	-36%	Max delta HR (Rattus norvegicus [7]): 25 beats min-1; Variation (Rattus norvegicus [7]): 7%; Max delta MAP (Rattus norvegicus [8]): -81 mmHg; Variation (Rattus norvegicus [8]): -44%; Max delta MAP (Rattus norvegicus [9]): -34 mmHg; Variation (Rattus norvegicus [9]): -18%; Max delta HR (Rattus norvegicus [10]): -43 beats min-1; Variation (Rattus norvegicus [10]): -12%; Max delta HR (Rattus norvegicus [11]): -61 beats min-1; Variation (Rattus norvegicus [11]): -18%; Max delta MAP (Rattus norvegicus [12]): -56 mmHg; Variation (Rattus norvegicus [12]): -29%
Cc1ccc2c3c1CCCN3CC(C1=NCCN1)O2 (centres undefined)	0.23 µM	-25%	-79 beats min-1	> 10 µM	-17 mmHg	-9%	
CCOCc1ccc2c(c1)N(C)CC(C1=NCCN1)O2 (centres undefined)	> 1 µM			> 10 µM			
c1cc2c3c(c1)OC(C1=NCCN1)CN3CCCC2 (centres undefined)	2.15 µM	-22%	-65 beats min-1	4.6 µM	21 mmHg	11%	
Cc1cccc2c1N(C)CC(C1=NCCN1)O2 (centres undefined)	0.145 µM	-16%	-52 beats min-1	4.74 µM	47 mmHg	23%	
COc1ccc2c(c1)N(C)CC(C1=NCCN1)O2 (centres undefined)	0.287 µM	-18%	-54 beats min-1	> 10 µM	-14 mmHg	-8%	
CN1CC(C2=NCCN2)Oc2c1ccc1ccccc21 (centres undefined)		-24%	-80 beats min-1	> 10 µM	-14 mmHg	-8%	
c1cc2c3c(c1)ccn3CC(C1=NCCN1)O2 (centres undefined)	0.36 µM	-14%	-45 beats min-1	> 1 µM	-24 mmHg	-14%	
COc1cc(=O)n2c3c(ccc(C)c13)OC(C1=NCCN1)C2 (centres undefined)	6.8 µM	-6%	-17 beats min-1	9.4 µM	-1 mmHg	0%	
CCCN1CC(C2=NCCN2)Oc2ccccc21 (centres undefined)	0.132 µM	-27%	-90 beats min-1	> 10 µM	-26 mmHg	-14%	Ki [6]: 0.16 µM
CCCC1(C2=NCCN2)CN(C)c2ccccc2O1 (centres undefined)	> 1 µM	-17%	-56 beats min-1	> 1 µM	22 mmHg	11%	
CN1CC(C)(C2=NCCN2)Oc2ccccc21 (centres undefined)	> 1 µM	-11%	-37 beats min-1	> 1 µM	-17 mmHg	-9%	
c1cc2c3c(c1)OC(C1=NCCN1)CN3CCC2 (centres undefined)	0.34 µM	-24%	-77 beats min-1	0.71 µM	-34 mmHg	-20%	
c1cc2c3c(c1)OC(C1=NCCN1)CN3CC2 (centres undefined)	0.0286 µM	-25%	-103 beats min-1	> 10 µM	-56 mmHg	-30%	Max delta HR (Rattus norvegicus [7]): -50 beats min-1; Variation (Rattus norvegicus [7]): -14%; Max delta MAP (Rattus norvegicus [9]): -19 mmHg; Variation (Rattus norvegicus [9]): -10%; Max delta HR (Rattus norvegicus [10]): -94 beats min-1; Variation (Rattus norvegicus [10]): -27%; Max delta MAP (Rattus norvegicus [12]): -48 mmHg; Variation (Rattus norvegicus [12]): -25%
c1ccc2c(c1)NCC(C1=NCCN1)O2 (centres undefined)	> 10 µM	-3%	-8 beats min-1	> 10 µM	-17 mmHg	-9%	
CN1CC(C2=NCCN2)Oc2ccc(CO)cc21 (centres undefined)	0.0104 µM			> 10 µM			
Cc1cc(C)c2c(c1)N(C)CC(C1=NCCN1)O2 (centres undefined)	0.0124 µM			> 1 µM			Max delta MAP (Rattus norvegicus [13]): inactive; Variation (Rattus norvegicus [13]): inactive
CN1CC(C2=NCCN2)Oc2ccc(Cl)cc21 (centres undefined)	0.0525 µM	-32%	-96 beats min-1	1.46 µM	-53 mmHg	-28%	Max delta HR (Rattus norvegicus [10]): -40 beats min-1; Variation (Rattus norvegicus [10]): 11%; Max delta MAP (Rattus norvegicus [12]): -47 mmHg; Variation (Rattus norvegicus [12]): -24%
